Screens: PubChem, several laboratories
NR2E3 ag-1: NR2E3 (human) agonism; Q9Y5X4; GST-NR2E3/biotin-RetCOR TR-FRET, 1536-well; inhibition of corepressor binding, % at 4.78 µM; actives 0.12% (n = 320,000); AID 2300;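 active means percent inhibition above the cutoff of mean plus 3 SD of all tested compounds, set per screening campaign, cut at about 20% in these data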;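 further: 0% = DMSO wells and 100% = biotin wells as full block of FRET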
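Assay system: NR2E3–RetCOR corepressor complex. Quantity: 1.35 nM GST-NR2E3. Buffer or medium: pH 7.5 Tris-based buffer. Reagent: biotinylated RetCOR corepressor at 7 nM final. Schedule: 5 h at 4 °C. Detection: TR-FRET, emission read at 617 and 671 nm. Replicates: one well per compound, singlicate testing.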
NR1D1 modulator: modulators of human Rev-erb alpha DNA binding. P20393. Rev-erbα–FITC-DNA binding, fluorescence polarization, 90 min. activity, % at 10 µM. actives 0.79% (n = 370,000);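 active means activity above about 14%, limit read from the data; passing the limit was not always enough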;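 further: 0% = DMSO wells with 35 nM protein and 100% = DMSO wells with 750 nM protein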
Target sequence (P20393 whole entry, looked up): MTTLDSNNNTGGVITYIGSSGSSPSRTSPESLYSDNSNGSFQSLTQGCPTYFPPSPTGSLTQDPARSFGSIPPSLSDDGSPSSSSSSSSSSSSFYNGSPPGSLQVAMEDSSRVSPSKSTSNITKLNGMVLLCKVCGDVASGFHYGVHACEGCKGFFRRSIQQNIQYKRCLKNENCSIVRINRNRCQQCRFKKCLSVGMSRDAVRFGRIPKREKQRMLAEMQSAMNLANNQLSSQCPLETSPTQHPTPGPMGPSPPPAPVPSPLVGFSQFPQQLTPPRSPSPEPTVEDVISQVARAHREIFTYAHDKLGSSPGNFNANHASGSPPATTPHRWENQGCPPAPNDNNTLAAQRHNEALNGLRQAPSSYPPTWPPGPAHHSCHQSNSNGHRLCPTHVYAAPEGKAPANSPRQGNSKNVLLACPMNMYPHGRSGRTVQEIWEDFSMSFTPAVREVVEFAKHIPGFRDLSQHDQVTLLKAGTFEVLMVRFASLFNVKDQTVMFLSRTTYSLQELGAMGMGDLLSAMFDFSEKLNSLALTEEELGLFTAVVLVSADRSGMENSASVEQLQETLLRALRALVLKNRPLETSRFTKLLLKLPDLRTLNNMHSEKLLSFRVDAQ
NR2E3 ag-2: human photoreceptor-specific nuclear receptor agonism; Q9Y5X4; CHO-S Gal4-NCOR/VP16-NR2E3 two-hybrid, luciferase; inhibition of corepressor binding, % at 3.98 µM; actives 0.35% (n = 360,000); AID 602229;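 active means inhibition above the mean of all tested compounds plus 3 SD, cut at about 70% in these data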;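 further: 0% = DMSO with NR2E3 transfected cells and 100% = cells lacking NR2E3 construct; higher means lower luciferase signal from less NR2E3 corepressor binding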
PG9 Ab binder: binds the HIV-1 gp120 antibody PG9; actives 0.43% (n = 360,000); inhibition, % at 6.7 µM; TR-FRET gp120-PG9 antibody binding; AID 624416; in the data active means inhibition above about 8.5%
Rev-erbA confirm: Rev-erb alpha (human) modulation, hit confirmation | shares compounds with NR1D1 modulator | Rev-erb alpha FITC-DNA binding, fluorescence polarization, 90 min | activation, % at 25 µM | actives 61% (n = 3,000) | AID 1259319;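 active means activation at or above a set limit, or at least 3 SD above the negative control mean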;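 further: 0% = 35 nM protein with DMSO and 100% = 750 nM protein high control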
RORg DNA counter: affects RORgamma DNA binding in a Rev-erb alpha counter-screen; IC50, µM; AID 1259320; shares compounds with NR1D1 modulator; purified RORgamma protein-FITC-DNA binding, fluorescence polarization; actives 8% (n = 910);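 active means Compounds whose fitted half-maximal concentration for disrupting protein-DNA binding is below 10 micromolar; the record names Rev-erb in its text, so the target is in doubt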
The depositor's hits bear a star; i = inactive; nt = no result given. Shown are actives, neighbours in structure and some others; about 1.5% of the full set was active somewhere.

SMILES | NR2E3 ag-1 | NR1D1 modulator | NR2E3 ag-2 | PG9 Ab binder | Rev-erbA confirm | others
CC(=O)CSc1nc2cc3c(cc2cc1C#N)OCCO3 | -0.2 | 20.2* | -131.2 | -6.7 | 19.7*
Cc1ccc2[nH]cc(/C=C/c3cc[n+](C)cc3)c2c1 | nt | 232.2* | -36.9 | -21.3 | 142.0* | RORg DNA counter=>40
COc1ccc(C(=O)C[n+]2ccc(N(C)C)cc2)cc1 | 0.2 | -2.5 | -18.5 | -2.7 | nt
CC(=O)NCCCS(=O)(=O)O | nt | -4.2 | nt | nt | nt
COC(=O)C1CN(Cc2cn(Cc3ccc(OC)cc3)nn2)CCS(=O)(=O)N1Cc1ccc(C)cc1 (stereo not given) | nt | 0.5 | nt | nt | nt
COC(=O)C1[C@H]2C[C@H]3c4[nH]c5ccccc5c4CCN3C[C@@H]2CC[C@@H]1O (stereo not given in full) | nt | -2.7 | nt | nt | nt
CCc1cc2c(C)cc(C)cc2nc1SCC(=O)Nc1cc(C)on1 | 3.1 | 97.0* | -16.8 | 0.4 | 18.8*
C[C@H](CCC(=O)O)[C@H]1CCC2C3C(=O)CC4CC(=O)CC[C@]4(C)C3CC(=O)[C@@]21C (stereo not given in full) | nt | 6.1 | nt | nt | nt
C=CCSc1nc(N)c(C(=O)Nc2ccccc2OC)cc1C(=O)Nc1ccccc1 | -3.0 | 19.7* | 3.0 | 2.6 | 14.9
Fc1ccc(-c2nc3ccc(Br)cn3c2Cc2ccccc2C(F)(F)F)cc1 | nt | -1.2 | -12.2 | 1.2 | nt
Nc1cc(=O)[nH]c(SCc2nc3ccccc3n2Cc2ccccc2)n1 | 2.7 | 3.0 | -0.9 | 0.8 | nt
CN(C)CC(=O)N[C@H]1C[C@@H]2O[C@H](CO)CC[C@@H]2O[C@@H]1CCc1ccc(-c2ccc(F)cc2)cc1 | nt | 9.3 | nt | nt | nt
Cc1csc(SCC(=O)Nc2sc3c(c2C#N)CCC3)n1 | -0.8 | -5.9 | 1.4 | 0.5 | nt
CCOc1ccc(NC(=O)CCSc2ccc3ccccc3n2)cc1 | 3.2 | 81.6* | -13.7 | -1.2 | 45.9* | RORg DNA counter=>40
CC(OC(=O)OC1CCCCC1)OC(=O)C1=C(CSc2nnnn2CCN(C)C)CS[C@@H]2[C@H](NC(=O)Cc3csc(N)n3)C(=O)N12 (stereo not given in full) | nt | -7.1 | nt | nt | nt
COc1ccc2c(/C=C/c3cc[n+](C)cc3)c[nH]c2c1 | -6.8 | 45.7* | -13.0 | -26.8 | 31.2* | RORg DNA counter=>40
CC(C)C(=O)N1CCN(c2ccccc2NC(=S)NC(=O)Cc2ccccc2)CC1 | 1.4 | 17.2* | -48.6 | 0.1 | 1.7
C1CCC(NC2=NCCO2)CC1 | nt | 1.7 | -23.4 | -1.0 | nt
Cc1cc2cc3c(cc2nc1SCc1ccccn1)OCCO3 | -3.0 | 44.0* | -27.9 | -2.9 | 17.2*
Cc1cccc(N(C)S(=O)(=O)c2ccc(-c3cnc(C4CC4)o3)cc2)c1 | -0.1 | 2.4 | 37.4 | -2.0 | nt
O=C(CCc1c[nH]c2ccccc12)NCCc1ccc(Cl)cc1 | 2.5 | 37.2* | -6.5 | -0.9 | 35.6* | RORg DNA counter=>40
Cc1cccc(OCC(=O)NC(=S)Nc2ccccc2N2CCOCC2)c1C | 1.2 | 40.0* | -16.9 | -1.3 | 3.6
CSc1cc(-c2ccc(Cl)cc2)n(Cc2ccccc2)c(=O)c1C#N | 5.7 | 31.6* | -5.7 | -4.0 | 13.6
O=C(c1ccoc1)N1CCN(c2cc(-c3ccco3)nc3cc(-c4ccco4)nn23)CC1 | nt | -20.8 | nt | nt | nt
CCOC(=O)c1cc(-c2cc3ccccc3o2)nc2c1c(=O)[nH]c(=O)n2CCOC | -0.8 | 27.2* | 0.9 | -0.2 | 8.8
SMILES | NR2E3 ag-1 | NR1D1 modulator | NR2E3 ag-2 | PG9 Ab binder | Rev-erbA confirm | others
N#CCC[C@H]1CC[C@]2(CCCN(C(=O)C3CCCCC3)C2)O1 | nt | 1.8 | nt | nt | nt
C[C@H](O)[C@@H]1CN2CCc3ccc(-c4ccc5c(c4)OCO5)cc3[C@@H]2C[C@@H]1N(C)C(=O)Nc1ccccc1 | nt | -3.0 | nt | nt | nt
CC(C)C(=O)NC(c1ccccc1)c1cc([N+](=O)[O-])c2cccnc2c1O (stereo not given) | 2.1 | 3.9 | 20.0 | -0.6 | nt
Cn1c(-c2ccc(C(C)(C)C)cc2)n[nH]c1=S | -1.1 | -2.5 | -38.0 | 1.4 | nt
CN(Cc1ccccc1)C(=O)c1cnc(Cc2c[nH]c3ccccc23)c(I)c1 | nt | 16.3* | 22.7 | 0.8 | 3.0
COc1ccccc1Oc1ccc2c(c1)C(=O)N(c1ccccc1)C2=O | -2.5 | 67.2* | -25.6 | 1.0 | 47.9* | RORg DNA counter=>40
CCn1c(=O)cc(OCC(=O)Nc2ccc(C)cn2)c2ccccc21 | -4.0 | 0.5 | 5.2 | 0.5 | nt
COC(=O)c1ccc2nc(-c3ccccc3)c(Cc3ccccc3C(F)(F)F)n2c1 | nt | 22.1* | -18.2 | 0.6 | 19.5*
Cn1c(=O)c2c(nc(SCC(=O)c3cccs3)n2Cc2ccc(F)cc2)n(C)c1=O | 1.6 | 133.4* | -7.5 | 0.8 | 99.9* | RORg DNA counter=>40
CCCCN(Cc1ccccc1)S(=O)(=O)c1ccc2c(c1)n(C)c(=O)c(=O)n2C | 1.0 | 44.6* | 13.5 | -1.1 | 10.5
COc1ccc(CC(=O)Nc2c(C(N)=O)oc3ccccc23)cc1OC | 7.7 | 2.3 | -2.9 | -1.7 | nt
Cc1ccc(N(Cc2cc3ccc(C)cc3[nH]c2=O)S(=O)(=O)c2ccccc2)cc1 | -0.8 | 33.6* | -22.0 | -1.4 | 19.1*
Cc1ccc(-c2csc3nc[nH]c(=S)c23)cc1C | 0.3 | 24.4* | 43.4 | -0.8 | 31.6* | RORg DNA counter=>40
COc1ccc(S(=O)(=O)Nc2ccc(CC#N)cc2)cc1 | 1.4 | 4.2 | -5.4 | -1.3 | nt
CC1CC(OC(=O)c2ccccc2)CC(C)(C)N1 (stereo not given) | nt | -0.9 | nt | nt | nt
Cc1cc(C)c2cc(C#N)c(SCC(=O)Nc3cc(C)on3)nc2c1 | -4.0 | 104.8* | 12.5 | 2.1 | 48.8* | RORg DNA counter=>40
CCOC(=O)c1c(-c2cccs2)csc1NC(=O)CC(C)C | 3.1 | 1.0 | -17.5 | 0.4 | nt
CCOc1cccc2sc(=NC(=O)c3ccc(S(=O)(=O)N4CCOCC4)cc3)n(C)c12 | 1.9 | 30.2* | 4.4 | -2.1 | -3.7
CC(Sc1nn(-c2ccc(F)cc2)c(=S)s1)C(=O)c1c(N)n(C)c(=O)n(C)c1=O (stereo not given) | -2.9 | 22.1* | -19.8 | 1.5 | 23.5*
O=C(CCS(=O)(=O)c1ccccc1)N(CCCN1CCOCC1)c1nc2ccccc2s1 | -2.1 | 11.2 | -42.9 | 0.8 | nt
CN1CCN(Cc2c(O)ccc3occ(C(=O)c4ccccc4)c23)CC1 | -2.7 | 0.5 | -8.4 | 2.3 | nt
CSCCCNC(=O)CN1C(=O)C2CCCCN2C(=O)c2ccccc21 (stereo not given) | nt | 5.0 | nt | nt | nt
